Assay results taken from ChEMBL document CHEMBL1208712, “Synthesis and anti-HCV activity of 3',4'-oxetane nucleosides” (Bioorg Med Chem Lett, 2010).

Assays:
Hepatitis C virus = assay: Antiviral activity against HCV 1a infected in human HB-1 cells assessed as inhibition of viral RNA replication after 24 hrs; assay type: functional, organism-based, Hepacivirus hominis; conditions: subtype 1a, HB1, 24 h
[1] = Cytotoxicity against human HuH7 cells by MTS assay; assay type: cell-based, Huh-7
In short: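 Tested at concentrations up to 50.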

[2] = Inhibition of HCV NS5B polymerase after 30 mins; design: species or system Hepacivirus hominis

| EC90 (Hepatitis C virus) [µM] | IC50 [2] [µM] | EC90 (Hepatitis C virus; read-out: EC90) [µM] | Ki [2] [nM] | SMILES | CC50 [1] [µM] |
| --- | --- | --- | --- | --- | --- |
| 5.21 | – | – | – | Nc1ccn([C@@H]2O[C@H](CO)[C@@H](O)[C@H]2F)c(=O)n1 | > 50 |
| < 1 | – | – | – | Nc1ccn([C@@H]2O[C@H](CO)[C@@H](O)C2(F)F)c(=O)n1 [GEMCITABINE] | < 0.1 |
| > 50 | – | – | – | CO[C@H]1[C@H](n2ccc(N)nc2=O)O[C@@]2(CO)CO[C@@H]12 | > 50 |
| > 50 | – | – | – | Nc1ccn([C@@H]2O[C@H](CO)[C@@H](O)[C@@H]2F)c(=O)n1 | > 50 |
| – | 78.9 | – | – | Nc1ccn([C@@H]2O[C@@]3(COP(=O)(O)OP(=O)(O)OP(=O)(O)O)CO[C@H]3[C@@H]2F)c(=O)n1 | – |
| – | 32.8 | – | – | Nc1ccn([C@@H]2O[C@@]3(COP(=O)(O)OP(=O)(O)OP(=O)(O)O)CO[C@H]3C2(F)F)c(=O)n1 | – |
| > 50 | – | – | – | Nc1ccn([C@@H]2O[C@@]3(CO)CO[C@H]3[C@H]2F)c(=O)n1 | > 50 |
| > 50 | – | – | – | Nc1ncnc2c1ncn2[C@@H]1O[C@@]2(CO)CO[C@H]2[C@H]1F | > 50 |
| > 50 | – | – | – | Nc1ccn([C@@H]2O[C@@]3(CO)CO[C@H]3[C@@H]2F)c(=O)n1 | > 50 |
| > 50 | – | – | – | Nc1ccn([C@@H]2O[C@@]3(CO)CO[C@H]3C2(F)F)c(=O)n1 | > 50 |
| – | – | 4.6 | – | C[C@@]1(F)[C@H](O)[C@@H](CO)O[C@H]1n1ccc(N)nc1=O | > 50 |
| – | 5.37 | – | 59 | C[C@@]1(F)[C@H](O)[C@@H](COP(=O)(O)OP(=O)(O)OP(=O)(O)O)O[C@H]1n1ccc(N)nc1=O [PSI-6130-TP] | – |
| > 50 | – | – | – | C[C@@]1(F)[C@@H]2OC[C@]2(CO)O[C@H]1n1ccc(N)nc1=O | > 50 |
| – | 31 | – | – | Nc1ccn([C@@H]2O[C@@]3(COP(=O)(O)OP(=O)(O)OP(=O)(O)O)CO[C@H]3[C@H]2F)c(=O)n1 | – |
